Compounds with a hit are over-represented: about 0.23% of the library has one in this group of screens.
Rad51 HR inh: Rad51 (human) homologous recombination inhibition; Q06609; hRad51 DNA strand exchange, fluorescence dequenching; inhibition, % at 10 µM; hit rate 0.085% among 200,000; AID 1385;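 active = inhibition above 40% at the single screening dose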;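 note: 0% = DMSO control wells and 100% = blanks with heterologous ssDNA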
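material = hRad51 filaments on single-stranded DNA | reagent = Donor/quencher-labelled 47-bp dsDNA substrate | compound = 10 µM final, single point | schedule = strand-exchange reaction 15 min at room temperature | measured by = fluorescein emission 520 nm, excitation 485 nm | read-out basis = % inhibition versus plate control and blank means | benchmarks = plate controls and plate blanks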
Bim-Bcl-W: human Bim-Bcl-W interaction inhibition; bead-based flow cytometry, Bim peptide-Bcl-W binding; hit rate 0.02% among 190,000; Q92843; inhibition, % at 10 µM;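 note: 0% = bound tracer without compound and 100% = peptide blocker; higher means less fluorescent Bim peptide bound to Bcl-W beads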
Target sequence (Q92843 whole entry, looked up): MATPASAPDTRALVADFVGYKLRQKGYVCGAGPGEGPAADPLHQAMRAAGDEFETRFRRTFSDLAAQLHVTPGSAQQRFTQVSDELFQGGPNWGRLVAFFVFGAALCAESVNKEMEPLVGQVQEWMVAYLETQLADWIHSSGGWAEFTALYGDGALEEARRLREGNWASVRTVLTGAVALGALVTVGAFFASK
Bim-Bfl-1: disrupts Bim binding to human Bfl-1; Q16548; Bead-based flow cytometry, Bim-Bfl-1 binding inhibition; inhibition, % at 10 µM; hit rate 0.12% among 190,000; AID 1008;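 note: 0% = wells without compound plus tracer and 100% = blocker peptide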
Target sequence (Q16548 whole entry, looked up): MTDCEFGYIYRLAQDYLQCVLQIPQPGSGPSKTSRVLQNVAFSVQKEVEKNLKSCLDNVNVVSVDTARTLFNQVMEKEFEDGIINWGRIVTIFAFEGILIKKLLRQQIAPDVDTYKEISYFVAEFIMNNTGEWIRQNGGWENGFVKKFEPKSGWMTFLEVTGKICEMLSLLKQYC
Bim-Bcl-2: inhibitors of Bim-Bcl-2 interaction, human | P10415 | Bead-based flow cytometry, Bim peptide-Bcl-2 binding | inhibition, % at 10 µM | hit rate 0.06% among 190,000; in the data active = inhibition above about 40%;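 note: 0% = no compound wells with probe peptide and 100% = reference peptide inhibitor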
Bim-Bcl-XL: disrupts Bim peptide binding to human Bcl-XL. Q07817. bead flow cytometry, fluorescence. inhibition, % at 10 µM. hit rate 0.04% among 190,000
Bcl-B Bim block: human Bim-Bcl-B interaction inhibition; inhibition, % at 10 µM; Q9HD36; bead-based flow cytometry, Bim peptide-Bcl-B binding; hit rate 0.073% among 190,000; AID 951;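 note: 0% = tracer peptide without compound and 100% = reference inhibitor peptide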
Bim-Bcl-XL DR: dose-response confirmed modulator of Bim binding to human Bcl-XL; shares compounds with Bim-Bfl-1; bead-based flow cytometry; inhibition of binding at 100 µM; 40 tested, under 10 active; call rule not given here
The depositor's hits bear a star; · = no result shown. Cut-off read from the data, not from the text of the source, unless noted: active = inhibition above about 40%.

SMILES	Rad51 HR inh	Bim-Bcl-W	Bim-Bfl-1	Bim-Bcl-2	Bim-Bcl-XL	Bcl-B Bim block	Bim-Bcl-XL DR
C#CCNC(=O)C1=C[C@H](c2ccc(Br)cc2)[C@@H](CCCO)[C@H](OCC)O1	-1.3	0.0	-4.0	-1.0	-1.0	-1.0	·
CC(=O)OCCCNc1cc(Sc2nc3ccccc3s2)c2nonc2c1[N+](=O)[O-]	-2.5	11.0	48.0*	2.0	3.0	-4.0	4.68
Cc1cc([N+](=O)[O-])c(C)cc1-c1ccc(/C=N/NC(=O)c2cccnc2)o1	-6.5	-4.0	11.0	3.0	1.0	7.0	·
COc1cc(CNc2ccc3[nH]c(=O)[nH]c3c2)cc(Br)c1OCC(=O)NC(C)(C)C	-9.3	21.0	9.0	-3.0	2.0	-8.0	2.86
O=C(O)c1ccccc1C(=O)Nc1ccccc1	-0.6	0.0	-10.0	-8.0	-5.0	-5.0	·
CCOc1ccccc1CNc1ccc(O)cc1	4.2	23.0	44.0*	11.0	4.0	-15.0	0.0435
COCCn1c(=NC(=O)CSC(C)=O)sc2cc(F)ccc21	83.4*	0.0	-8.0	-4.0	-2.0	-3.0	·
N#Cc1cc(C(=O)Cc2ccccc2)c[nH]1	18.6	-2.0	-6.0	-2.0	-2.0	-2.0	·
O=C(Nc1nnc(COc2ccc(Cl)cc2)s1)c1ccco1	4.7	-9.0	23.0	-2.0	-15.0	-43.0	-5.02
COCC(=O)Nc1c(C(=O)Nc2cccc(OC)c2)oc2ccccc12	-3.1	-4.0	-3.0	-5.0	-1.0	-2.0	·
O=S(=O)(c1ccccc1)c1cnc(-c2ccccc2)nc1N1CCCCC1	16.0	0.0	-4.0	-2.0	0.0	-2.0	·
CNC(CC(=O)c1ccc([N+](=O)[O-])cc1)C(Cl)(Cl)Cl (stereo not given)	6.6	3.0	55.0*	11.0	2.0	4.0	2.35
O=C1c2ccccc2C(=O)N1CN(C(=O)COc1ccc(Cl)cc1Cl)c1cccc(F)c1	2.9	2.0	-5.0	0.0	-2.0	16.0	-1.37
Cc1ccc(-c2cc(C(=O)Nc3nccs3)c3ccccc3n2)o1	-55.9	4.0	37.0	11.0	0.0	-3.0	-0.506
Cc1cc2nn(-c3cccc4ccccc34)nc2cc1N	1.7	13.0	48.0*	15.0	4.0	-1.0	1.95
O=C(CSc1ncn[nH]1)CSc1ncn[nH]1	37.6	-6.0	-4.0	-5.0	-6.0	-12.0	·
COc1cc(N=C2SSNC2Cl)c(OC)cc1Cl (stereo not given)	·	·	·	·	·	·	10.5
Cn1ncc(N=Cc2c(O)ccc3ccccc23)c1C(=O)Nc1cccc(Cl)c1	-303.9	3.0	8.0	3.0	1.0	-7.0	·
O=C(COc1ccc(F)cc1Br)NCc1ccccn1	-10.6	0.0	-1.0	4.0	-1.0	-1.0	·
O=C(NCCc1cccc(Cl)c1)c1cc([N+](=O)[O-])ccc1Cl	6.4	-1.0	0.0	1.0	0.0	-1.0	·
Cc1cc(-c2nnc(CCC(=O)NC(C)c3ccccc3Cl)o2)no1 (stereo not given)	1.2	-3.0	-7.0	-5.0	0.0	-4.0	·
COc1ccccc1-n1c(-c2ccccc2)c[nH]c1=S	-2.1	3.0	22.0	3.0	-2.0	-20.0	2.08

Compound activity as filed in PubChem.
